Data set [1] has as its system Mus musculus. As to the kind of experiment: Antidiabetic activity in diet induced obese C57Bl/6J mouse assessed as plasma insulin level at 1 mg/kg, po qd administered for 4 weeks (reference value: 3.6 +/- 0.2 ng/mL). The format is functional.
The test system of data set [2] is Mus musculus. As to the kind of experiment: Antidiabetic activity in diet induced obese C57Bl/6J mouse assessed as plasma leptin level at 1 mg/kg, po qd administered for 4 weeks (reference value: 22.5 +/- 2.4 ng/mL). The format is functional.
Data set [3] deals with Mus musculus. As to the kind of experiment: Antidiabetic activity in diet induced obese C57Bl/6J mouse assessed as plasma glucose level at 1 mg/kg, po qd administered for 4 weeks (reference value: 297 +/- 15 mg/dL). The data set is classed as functional.
Data set [4] addresses 11-beta-hydroxysteroid dehydrogenase 1 (Homo sapiens, UniProt P28845). Kind of data set: Inhibition of human recombinant 11beta-HSD1 by scintillation proximity assay. In general terms: Scintillation proximity formats need no separation of bound from free tracer.
The subject of the next data set is Liver microsomes. As to the kind of experiment: Metabolic stability in human liver microsomes. The format is ADME, Microsome.
Data set [5] relates to Mus musculus. As to the kind of experiment: Ex vivo inhibition of 11beta-HSD1 in C57Bl/6J mouse liver at 3 mg/kg, po after 16 hrs. The data set is classed as functional. In a few lines:
(§1)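 Mice given a single oral dose as a suspension in Tween 80/0.6% methylcellulose (0.5/99.5, v/v) at 10 mL/kg. At 2 h or 16 h post-dose, animals were killed by cervical dislocation and 50 mg liver and 200 mg subcutaneous fat were taken for 11β-HSD1 activity. Reactions were stopped with HCl 1 N/methanol (1/1). 3H-cortisone and 3H-cortisol were quantified by HPLC with flow scintillation detection.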

Data set [6] concerns Mus musculus. As to the kind of experiment: Ex vivo inhibition of 11beta-HSD1 in C57Bl/6J mouse subcutaneous fat at 3 mg/kg, po after 16 hrs. The format is functional. The gist of the method:
as §1

The subject of data set [7] is Mus musculus. As to the kind of experiment: Antidiabetic activity in diet induced obese C57Bl/6J mouse assessed as plasma insulin level at 10 mg/kg, po qd administered for 4 weeks (reference value: 3.6 +/- 0.2 ng/mL). The format is functional.
For the next data set, the system named is Hepatocyte. As to the kind of experiment: Intrinsic clearance in human hepatocytes assessed per 10^-6 cells. The data set is classed as ADME, cell-based.
For data set [8], the system named is Mus musculus. Kind of data set: Toxicity in C57Bl/6J mouse assessed as change in body weight at 1 to 10 mg/kg, po. The data set is classed as organism-based. On the set-up: dose 1-10 mg/kg, route oral. To be noted: in vivo. In a few lines:
(§2)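 C57Bl/6J mice, 20 weeks old, kept on a high-fat/high-fructose diet (diet-induced obese), were dosed orally once daily for 4 weeks at 1, 3 or 10 mg/kg/day in methylcellulose-Tween 80 vehicle. Lean and obese vehicle-treated controls were included, with n = 9–10 per group. Food intake and body weight were followed. Plasma drug levels were taken at study end, about 22 h after the last dose.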

Data set [9] concerns Mus musculus. Kind of data set: Toxicity in C57Bl/6J mouse assessed as effect on food intake at 1 to 10 mg/kg, po. The format is organism-based. More on the design: dose 1-10 mg/kg, route oral. To be noted: in vivo. In a few lines: as §2
A short description of data set [10]: Solubility of the compound in aqueous buffer up to pH 4.5. The format is physicochemical.
Data set [11] is filed under the species Mus musculus. As to the kind of experiment: Toxicity in C57Bl/6J mouse assessed as HPA axis biomarker modification. To be noted: in vivo. The data set is classed as organism-based.
Data set [12] is described as follows: Oral bioavailability in rat at 10 mg/kg. The data set is classed as ADME, organism-based. To be noted: in vivo.
Data set [13] in a line: Cmax in rat plasma at 10 mg/kg, po. The data set is classed as ADME, organism-based. More on the design: dose 10 mg/kg, route oral.
The next data set concerns the target Cytochrome P450 3A4 (Homo sapiens, UniProt P08684). Kind of data set: Inhibition of CYP3A4 (unknown origin). The format is ADME.
The nature of data set [14]: Plasma concentration in C57Bl/6J mouse at 3 mg/kg, po 22 hrs post last dose. The format is ADME, organism-based. More on the design: dose 3 mg/kg, route oral. The gist of the method:
as §2

Data set [15] deals with 11-beta-hydroxysteroid dehydrogenase 1 (Mus musculus, UniProt P50172). As to the kind of experiment: Inhibition of mouse recombinant 11beta-HSD1 by scintillation proximity assay.
Sequence of 11-beta-hydroxysteroid dehydrogenase 1 (Mus musculus, UniProt P50172) (P50172 whole entry): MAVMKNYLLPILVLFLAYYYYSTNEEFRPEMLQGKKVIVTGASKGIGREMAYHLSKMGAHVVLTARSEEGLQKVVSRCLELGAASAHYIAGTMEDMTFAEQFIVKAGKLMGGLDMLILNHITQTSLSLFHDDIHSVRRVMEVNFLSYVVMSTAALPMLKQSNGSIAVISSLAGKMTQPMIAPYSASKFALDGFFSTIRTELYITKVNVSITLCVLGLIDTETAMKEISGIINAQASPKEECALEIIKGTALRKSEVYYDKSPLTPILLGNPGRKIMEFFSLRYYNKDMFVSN
Data set [16] concerns Mus musculus. Kind of data set: Antidiabetic activity in diet induced obese C57Bl/6J mouse assessed as liver triglyceride level at 1 mg/kg, po qd administered for 4 weeks (reference value: 210.5 +/- 15.4 mg/g). The format is functional.
The subject of data set [17] is Mus musculus. As to the kind of experiment: Antidiabetic activity in po dosed C57Bl/6J mouse assessed as reduction in plasma insulin level administered for 4 weeks. The data set is classed as functional, organism-based.
In data set [18] the test system is Mus musculus. Kind of data set: Ex vivo inhibition of 11beta-HSD1 in C57Bl/6J mouse liver at 30 mg/kg, po after 16 hrs. The data set is classed as functional. In a few lines:
as §1

Data set [19] has as its system Mus musculus. Kind of data set: Antidiabetic activity in diet induced obese C57Bl/6J mouse assessed as plasma insulin level at 3 mg/kg, po qd administered for 4 weeks (reference value: 3.6 +/- 0.2 ng/mL). The format is functional.
For data set [20], the system named is Mus musculus. As to the kind of experiment: Inhibition of 11beta-HSD1 in mouse liver at 3 mg/kg, po after 7 hrs. The data set is classed as functional. In a few lines:
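Pharmacodynamic study in mice: single oral 3 mg/kg dose, with liver and fat 11β-HSD1 activity followed over 24 h post-dosing.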

For data set [21], the target named is 11-beta-hydroxysteroid dehydrogenase 1 (Rattus norvegicus, UniProt P16232). As to the kind of experiment: Inhibition of rat 11beta-HSD1.
Sequence of 11-beta-hydroxysteroid dehydrogenase 1 (Rattus norvegicus, UniProt P16232) (P16232 whole entry): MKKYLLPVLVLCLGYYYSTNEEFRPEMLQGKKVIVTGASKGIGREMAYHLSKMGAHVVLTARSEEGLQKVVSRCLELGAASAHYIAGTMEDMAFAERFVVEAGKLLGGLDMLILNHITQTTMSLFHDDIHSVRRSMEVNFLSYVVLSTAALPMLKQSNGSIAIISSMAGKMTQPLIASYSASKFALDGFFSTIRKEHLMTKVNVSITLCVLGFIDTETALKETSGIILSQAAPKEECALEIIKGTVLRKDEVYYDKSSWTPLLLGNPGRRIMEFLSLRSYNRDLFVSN

A value given as a limit tells only on which side of the number the result lay.

Sequence of Cytochrome P450 3A4 (P08684 whole entry): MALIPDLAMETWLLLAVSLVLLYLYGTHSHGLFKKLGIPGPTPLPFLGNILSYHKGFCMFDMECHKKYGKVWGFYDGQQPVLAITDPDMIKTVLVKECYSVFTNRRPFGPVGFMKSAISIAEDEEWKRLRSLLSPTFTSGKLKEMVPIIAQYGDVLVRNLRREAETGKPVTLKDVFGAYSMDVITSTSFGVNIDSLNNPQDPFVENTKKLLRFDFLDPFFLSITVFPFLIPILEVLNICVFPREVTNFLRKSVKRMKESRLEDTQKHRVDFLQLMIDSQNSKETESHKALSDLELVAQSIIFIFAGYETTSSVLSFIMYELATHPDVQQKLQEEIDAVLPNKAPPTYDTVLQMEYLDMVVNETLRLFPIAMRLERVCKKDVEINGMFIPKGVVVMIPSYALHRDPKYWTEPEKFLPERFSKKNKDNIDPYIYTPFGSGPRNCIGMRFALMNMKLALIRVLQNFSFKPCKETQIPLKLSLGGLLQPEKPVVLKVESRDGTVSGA
Sequence of 11-beta-hydroxysteroid dehydrogenase 1 (Homo sapiens, UniProt P28845) (P28845 whole entry): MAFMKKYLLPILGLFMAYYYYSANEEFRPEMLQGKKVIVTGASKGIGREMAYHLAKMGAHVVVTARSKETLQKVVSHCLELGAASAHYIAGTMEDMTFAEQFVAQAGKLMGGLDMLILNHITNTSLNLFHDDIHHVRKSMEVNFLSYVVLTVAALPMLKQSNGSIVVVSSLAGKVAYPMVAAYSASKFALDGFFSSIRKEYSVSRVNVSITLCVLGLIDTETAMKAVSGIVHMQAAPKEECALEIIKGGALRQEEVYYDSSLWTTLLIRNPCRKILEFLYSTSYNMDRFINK

Regarding `CC(C)(C)N1CCN(c2ccc(N3CCN(C(=O)N[C@H]4C5CC6CC4C[C@](C(N)=O)(C6)C5)c4ccccc43)nc2)CC1`, the Activity in the data set with Mus musculus [1] is 2.8 ng/mL; with Mus musculus [2], 14.9 ng/mL; in the data set on Mus musculus [3], 263 mg/dL; with Mus musculus [7], 1.9 ng/mL; in the data set with Mus musculus [8] it was “Non-toxic”; with Mus musculus [9], “Non-toxic”. In addition, the Activity entry is “Non-toxic” in the data set filed under Mus musculus [11], 167.4 mg/g with Mus musculus [16], “Dose-dependent effect” in the data set on Mus musculus [17] and 2.3 ng/mL with Mus musculus [19]. The half-maximal inhibitory concentration (IC50) (as a rule, the midpoint of a concentration-inhibition curve) is 4 nM in data set [4], over 50000 nM against Cytochrome P450 3A4, 6 nM in data set [15] and 7 nM in [21]. The molecule also returned a Stability in the data set on Liver microsomes of 2%. In addition, the inhibition in vivo (commonly how much of the control response was suppressed) at 3 mg/kg with Mus musculus [5] was over 50%; with Mus musculus [6] it was over 50%; in the data set with Mus musculus [20], over 90%. In the data set on Hepatocyte, this molecule yielded a CLH of 0.035 mL/h. For the same molecule, the solubility (as a rule, the dissolved amount per volume that the medium holds) in data set [10] was over 2 mg/mL. In data set [12], the bioavailability (in general, the share of a dose that reaches the circulation, judged against a reference dose that is usually intravenous) was found to be 25%. Also, the Cmax (usually the maximum level reached in the sampled fluid or tissue) in [13] worked out at 0.556 µg/mL. Also, the concentration at 22 h in data set [14] was determined as 3.8 nM. Moreover, the inhibition in vivo at 30 mg/kg with Mus musculus [18] was 72%.

The record behind these values is ChEMBL document CHEMBL2380292, “Discovery of SAR184841, a potent and long-lasting inhibitor of 11β-hydroxysteroid dehydrogenase type 1, active in a physiopathological animal model of T2D” (Bioorg Med Chem Lett, 2013).
